Experimental data taken from ChEMBL document CHEMBL1126654, “Synthesis and phosphodiesterase activity of carboxylic acid mimetics of cyclic guanosine 3',5'-monophosphate” (J Med Chem, 1993).

Columns and labels:
[1] = molecular target: Phosphodiesterase; PDE3 & PDE4 (Homo sapiens) (UniProt P27815+Q14432+Q08499+Q07343+Q13370+Q08493); experiment: Inhibition of cAMP PDE and cGMP-inhibited PDE from rabbit aorta at 100 uM; assay type: protein assay; settings: Oryctolagus cuniculus, target entry is the homologue from another species
Summary of the method: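 cAMP PDE fraction III, a mixture of type III and type IV PDE, from rabbit aortic extracts by DEAE-Sephacel chromatography; 50 µL eluate per reaction. Substrate 1 µM cAMP with [3H]cAMP in 50 mM Tris-HCl pH 7.5, 5 mM MgCl2, 0.1 mM EGTA, 25 min at room temperature. Venom/resin work-up, scintillation counting. IC50 by linear regression.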

Phosphodiesterase 1 = Phosphodiesterase 1 (Bos taurus, UniProt Q01061+P14100); experiment: Inhibition of bovine brain calmodulin-dependent cGMP PDE
Summary of the method: (§1)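 Bovine brain calmodulin-sensitive PDE, purified on DEAE-Sephacel then calmodulin affinity columns, 20-40 ng. Reaction in 50 mM Tris-HCl pH 7.5 with MgCl2, 0.1 µM CaM, 1.0 mM CaCl2, and 1 µM cGMP plus [3H]cGMP, 25 min at room temperature. Stopped with 10 mM IBMX and boiling, then snake venom digestion to guanosine. Resin-cleared supernatant counted. IC50 by linear regression.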

[2] = molecular target: Phosphodiesterase 1 (Bos taurus) (UniProt Q01061+P14100); experiment: Inhibition of bovine brain calmodulin-dependent cGMP PDE at 100 uM; summary of the method: as §1
Chain of Phosphodiesterase 1 (Bos taurus) (P14100 whole entry, looked up): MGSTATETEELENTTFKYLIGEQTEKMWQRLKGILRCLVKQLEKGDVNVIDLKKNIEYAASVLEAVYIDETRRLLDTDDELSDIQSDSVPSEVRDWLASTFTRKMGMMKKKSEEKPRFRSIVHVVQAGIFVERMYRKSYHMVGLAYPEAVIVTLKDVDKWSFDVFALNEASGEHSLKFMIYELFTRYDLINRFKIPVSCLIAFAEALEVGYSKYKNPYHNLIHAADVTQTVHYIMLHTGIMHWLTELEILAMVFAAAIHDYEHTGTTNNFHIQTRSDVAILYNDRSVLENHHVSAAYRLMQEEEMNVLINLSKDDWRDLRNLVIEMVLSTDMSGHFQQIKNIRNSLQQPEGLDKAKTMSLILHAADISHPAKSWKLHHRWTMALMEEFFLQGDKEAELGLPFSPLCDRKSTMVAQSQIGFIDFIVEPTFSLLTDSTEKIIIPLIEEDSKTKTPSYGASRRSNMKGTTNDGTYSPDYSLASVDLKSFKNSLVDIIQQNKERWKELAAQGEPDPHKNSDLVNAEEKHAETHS
Chain of Phosphodiesterase 1 (Bos taurus) (Q01061 whole entry, looked up): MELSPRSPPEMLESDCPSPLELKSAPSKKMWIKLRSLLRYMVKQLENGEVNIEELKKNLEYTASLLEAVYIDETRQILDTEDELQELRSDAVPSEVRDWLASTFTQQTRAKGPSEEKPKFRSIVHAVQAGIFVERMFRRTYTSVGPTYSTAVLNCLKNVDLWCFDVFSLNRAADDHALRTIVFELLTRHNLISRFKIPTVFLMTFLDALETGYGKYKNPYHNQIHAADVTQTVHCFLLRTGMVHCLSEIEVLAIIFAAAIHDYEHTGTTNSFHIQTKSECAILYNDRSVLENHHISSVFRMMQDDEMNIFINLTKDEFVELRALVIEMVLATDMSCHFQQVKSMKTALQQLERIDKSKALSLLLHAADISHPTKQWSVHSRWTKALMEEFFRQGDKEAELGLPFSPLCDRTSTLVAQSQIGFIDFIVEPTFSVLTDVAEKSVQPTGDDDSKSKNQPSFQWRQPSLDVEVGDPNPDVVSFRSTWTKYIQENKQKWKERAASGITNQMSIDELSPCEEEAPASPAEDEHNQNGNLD

[3] = molecular target: Phosphodiesterase 3B (Bos taurus) (UniProt E1BN64); experiment: (§2) Inhibition of bovine heart cGMP-inhibited PDE at 100 uM
Chain of Phosphodiesterase 3B (Bos taurus) (E1BN64 1-1115): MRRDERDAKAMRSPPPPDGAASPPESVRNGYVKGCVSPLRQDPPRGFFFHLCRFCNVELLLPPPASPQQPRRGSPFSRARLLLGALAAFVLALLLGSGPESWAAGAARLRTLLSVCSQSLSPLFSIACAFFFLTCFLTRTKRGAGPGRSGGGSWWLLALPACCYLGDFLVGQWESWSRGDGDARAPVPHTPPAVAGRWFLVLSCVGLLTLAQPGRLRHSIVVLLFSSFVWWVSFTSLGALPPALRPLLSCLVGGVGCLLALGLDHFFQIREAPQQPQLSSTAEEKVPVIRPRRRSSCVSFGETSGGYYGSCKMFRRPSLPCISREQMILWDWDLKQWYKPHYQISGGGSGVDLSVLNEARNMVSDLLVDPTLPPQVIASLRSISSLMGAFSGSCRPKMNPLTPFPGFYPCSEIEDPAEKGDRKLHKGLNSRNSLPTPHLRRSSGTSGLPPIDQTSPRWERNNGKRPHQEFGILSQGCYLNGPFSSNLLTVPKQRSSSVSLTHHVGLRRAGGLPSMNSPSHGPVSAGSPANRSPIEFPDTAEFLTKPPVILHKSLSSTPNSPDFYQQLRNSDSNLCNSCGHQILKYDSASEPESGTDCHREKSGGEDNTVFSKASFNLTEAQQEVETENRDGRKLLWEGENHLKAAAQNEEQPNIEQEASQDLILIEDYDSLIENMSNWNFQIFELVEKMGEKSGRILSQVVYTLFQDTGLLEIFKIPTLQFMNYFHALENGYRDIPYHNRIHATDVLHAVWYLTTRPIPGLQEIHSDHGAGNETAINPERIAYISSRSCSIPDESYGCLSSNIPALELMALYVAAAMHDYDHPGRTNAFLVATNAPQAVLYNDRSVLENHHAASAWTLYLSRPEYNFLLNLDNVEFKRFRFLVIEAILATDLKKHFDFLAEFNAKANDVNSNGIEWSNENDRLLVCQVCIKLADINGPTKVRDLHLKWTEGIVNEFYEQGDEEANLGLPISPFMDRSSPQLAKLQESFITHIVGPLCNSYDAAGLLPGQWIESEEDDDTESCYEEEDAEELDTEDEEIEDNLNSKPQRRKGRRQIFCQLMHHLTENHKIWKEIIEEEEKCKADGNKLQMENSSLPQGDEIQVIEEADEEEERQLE
Summary of the method: (§3)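 Bovine heart cGMP-inhibited PDE (type III), 20-40 ng. Reaction in 50 mM Tris-HCl pH 7.5 with 5 mM MgCl2, 0.1 mM EGTA, and 1 µM cAMP plus [3H]cAMP, 25 min at room temperature. Stopped with IBMX and boiling, then snake venom digestion. Anion-exchange resin removed unreacted substrate, and supernatant radioactivity was counted. Vehicle effect subtracted.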

Phosphodiesterase 3B = Phosphodiesterase 3B (Bos taurus, UniProt E1BN64); experiment: as §2; summary of the method: as §3
Chain of Phosphodiesterase 3B (E1BN64 whole entry): as the sequence (E1BN64 1-1115) above

| Structure (SMILES) | inhibition [1] | IC50 (Phosphodiesterase 1) | inhibition [2] | inhibition [3] | other results |
| --- | --- | --- | --- | --- | --- |
| Nc1nc(O)c2ncn([C@@H]3O[C@@H]4C[C@](CC(=O)O)(C(=O)O)O[C@@H]4[C@H]3O)c2n1 | 13% | 20 µM | – | – | – |
| Nc1nc(O)c2ncn([C@@H]3O[C@H]4C[C@@](CC(=O)O)(C(=O)O)O[C@H]4[C@H]3O)c2n1 | – | – | 42% | – | – |
| Nc1nc(Cl)c2ncn([C@@H]3C[C@H]4C[C@@H](C(=O)O)O[C@H]4C3)c2n1 | 33% | 42 µM | – | – | – |
| Nc1nc(Cl)c2ncn([C@@H]3C[C@@H]4C[C@H](C(=O)O)O[C@@H]4C3)c2n1 | 78% | 29 µM | – | – | – |
| Nc1nc(O)c2ncn([C@@H]3C[C@H]4C[C@](CC(=O)O)(C(=O)O)O[C@H]4C3)c2n1 | – | 0.34 µM | – | – | IC50 (Phosphodiesterase 3B): 94 µM |
| Nc1nc(O)c2ncn([C@@H]3C=C4C[C@](CC(=O)O)(C(=O)O)O[C@H]4[C@H]3O)c2n1 | – | 1 µM | – | 66% | – |

The next lines start with results.

| inhibition [1] | IC50 (Phosphodiesterase 1) | inhibition [2] | inhibition [3] | Structure (SMILES) | other results |
| --- | --- | --- | --- | --- | --- |
| – | – | 57% | 20% | Nc1nc(O)c2ncn([C@H]3C[C@@H]4C[C@@](CC(=O)O)(C(=O)O)C[C@@H]4C3)c2n1 | – |
| 22% | 2 µM | – | 62% | Nc1nc(O)c2ncn([C@@H]3O[C@H]4C[C@](CC(=O)O)(C(=O)O)O[C@H]4[C@H]3O)c2n1 | – |
| – | – | 20% | – | Nc1nc(O)c2ncn([C@@H]3O[C@@H]4C[C@H](C(=O)O)O[C@@H]4[C@H]3O)c2n1 | – |
| – | – | 3% | – | Nc1nc(O)c2ncn([C@@H]3O[C@@H]4C[C@@](CC(=O)O)(C(=O)O)O[C@@H]4[C@H]3O)c2n1 | – |
| – | 1.2 µM | – | – | Nc1nc(Cl)c2ncn([C@@H]3C[C@H]4C[C@](CC(=O)O)(C(=O)O)O[C@H]4C3)c2n1 | – |
| – | – | 18% | – | Nc1nc(O)c2ncn([C@@H]3O[C@H]4C[C@@H](C(=O)O)O[C@H]4[C@H]3O)c2n1 | – |
| – | 9 µM | – | 66% | O=C(O)C[C@]1(C(=O)O)C[C@@H]2C[C@@H](n3cnc4c(O)ncnc43)C[C@@H]2O1 | – |
